According to ChEMBL document CHEMBL1145194, “A bivalent ligand (KDAN-18) containing delta-antagonist and kappa-agonist pharmacophores bridges delta2 and kappa1 opioid receptor phenotypes” (J Med Chem, 2005):

How the values were obtained:
[1] = target: T1, Opioid receptors; delta & kappa (Homo sapiens, UniProt P41145+P41143); experiment: Inhibition of [3H]deltorphin II binding to delta and kappa opioid receptors coexpressed in HEK 293 cells; type: cell-based; conditions: hek293
[2] = target: T1, Opioid receptors; delta & kappa; experiment: Inhibition of [3H]U-69593 binding to delta and kappa opioid receptors expressed in HEK 293 cells; type: cell-based; conditions: hek293
Method in brief: (§1)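 Radioligand binding on intact HEK cells with [3H]U69593, using either δ and κ coexpressed in one line or a mixture of HEK cells singly expressing δ or κ. Run alone, with 10 nM NTB, or with 100 nM BNTX.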

[3] = target: T1, Opioid receptors; delta & kappa; experiment: Inhibition of [3H]U-69593 binding to delta and kappa opioid receptors coexpressed in HEK 293 cells; type: cell-based; conditions: hek293; method in brief: as §1
[4] = target: T1, Opioid receptors; delta & kappa; experiment: Inhibition of [3H]deltorphin II binding to delta and kappa opioid receptors expressed in HEK 293 cells; type: cell-based; conditions: hek293
[5] = test system: Mus musculus; experiment: Ratio of effective dose of compound producing agonistic activity in presence and absence of benzylidenenaltrexone (25 pmol) upon intrathecal administration in mouse tail flick assay; type: functional
Method in brief: (§2)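 Intrathecal tail-flick in CD1 mice. BNTX was given i.t. at 25 pmol with a 10 min peak time. Ratio is agonist ED50 with antagonist divided by agonist ED50 alone, taken as significant when its 95% confidence interval is >1.0. For combination dosing, the monovalent pair was coadministered i.t. equimolar.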

[6] = target: T1, Opioid receptors; delta & kappa; experiment: Inhibition of [3H]U-69593 binding to delta and kappa opioid receptors expressed in HEK 293 cells with 10 nM naltriben; type: cell-based; conditions: hek293; method in brief: as §1
[7] = target: T1, Opioid receptors; delta & kappa; experiment: Inhibition of [3H]-U-69,593 binding to delta and kappa opioid receptors co-expressed in HEK 293 cells with 10 nM naltriben; type: cell-based; conditions: hek293; method in brief: as §1
[8] = target: T1, Opioid receptors; delta & kappa; experiment: Inhibition of [3H]U-69593 binding to delta and kappa opioid receptors expressed in HEK 293 cells with 100 nM benzylidenenaltrexone; type: cell-based; conditions: hek293; method in brief: as §1
[9] = target: T1, Opioid receptors; delta & kappa; experiment: Inhibition of [3H]-U-69,593 binding to delta and kappa opioid receptors co-expressed in HEK 293 cells with 100 nM benzylidenenaltrexone; type: cell-based; conditions: hek293; method in brief: as §1
[10] = test system: Mus musculus; experiment: Effective dose required for agonistic activity upon intrathecal administration in mouse (n=10) tail flick assay; type: functional
Method in brief: (§3)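 CD1 mice dosed intrathecally, antinociception by tail-flick. A response counted as positive when latency exceeded control latency plus 3 SD of mean reaction time. ED50 given with 95% confidence limits. For combination dosing, the two monovalent ligands were coadministered i.t. in equimolar ratio.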

[11] = test system: Mus musculus; experiment: Ratio of effective dose of compound producing agonistic activity in presence and absence of naltriben (50 pmol) upon intrathecal administration in mouse tail flick assay; type: functional
Method in brief: as §2, with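 “NTB” for “BNTX”, “50” for “25”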

[12] = test system: Mus musculus; experiment: Ratio of effective dose of compound producing agonistic activity in presence and absence of norbinaltorphimine (2.5 nmol) upon intrathecal administration in mouse tail flick assay
[13] = test system: Mus musculus; experiment: Ratio of effective dose of compound producing agonistic activity in presence and absence of KDN21 upon intrathecal administration in mouse tail flick assay; type: functional
[14] = test system: Mus musculus; experiment: Ratio of effective dose of compound producing agonistic activity in presence and absence of CTOP (5.9 pmol) upon intrathecal administration in mouse tail flick assay; type: functional
[15] = test system: Mus musculus; experiment: Ratio of effective dose of compound producing agonistic activity in presence and absence of naltriben (50 pmol) upon intrathecal administration in mouse tail flick assay in presence of DN-18; type: functional
Method in brief: as §2, with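 “NTB” for “BNTX”, “50” for “25”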

[16] = test system: Mus musculus; experiment: Ratio of effective dose of compound producing agonistic activity in presence and absence of benzylidenenaltrexone (25 pmol) upon intrathecal administration in mouse tail flick assay in presence of DN-18; type: functional; method in brief: as §2
[17] = test system: Mus musculus; experiment: Effective dose required for agonistic activity upon intrathecal administration in mouse (n=10) tail flick assay in presence of DN-18; type: functional; method in brief: as §3
[18] = test system: Mus musculus; experiment: Ratio of effective dose of compound producing agonistic activity in presence and absence of norbinaltorphimine (2.5 nmol) upon intrathecal administration in mouse tail flick assay in presence of DN-18

| Compound | Ki [1] | Ki [2] | Ki [3] | Ki [4] | ED50 Ratio [5] | Ki [6] | Ki [7] | Ki [8] | Ki [9] | ED50 [10] | ED50 Ratio [11] | ED50 Ratio [12] | ED50 Ratio [13] | ED50 Ratio [14] | ED50 Ratio [15] | ED50 Ratio [16] | ED50 [17] | ED50 Ratio [18] |
| --- | --- | --- | --- | --- | --- | --- | --- | --- | --- | --- | --- | --- | --- | --- | --- | --- | --- | --- |
| CNC(=O)CNC(=O)CNC(=O)CCC(=O)NCC(=O)NCC(=O)Nc1cccc2c3c([nH]c12)[C@@H]1Oc2c(O)ccc4c2[C@@]12CCN(CC1CC1)[C@H](C4)[C@]2(O)C3 | 0.91 nM | > 1000 nM | > 1000 nM | 1.07 nM | – | – | – | – | – | – | – | – | – | – | – | – | – | – |
| CN(C(=O)Cc1ccc(Cl)c(Cl)c1)[C@H](CN1CCCC1)c1cccc(NC(=O)CNC(=O)CCC(=O)NCC(=O)Nc2cccc3c4c([nH]c23)[C@@H]2Oc3c(O)ccc5c3[C@@]23CCN(CC2CC2)[C@H](C5)[C@]3(O)C4)c1 | 1.23 nM | 1.9 nM | 1.66 nM | 0.43 nM | 2.1 | 2.02 nM | 4.06 nM | 2.75 nM | 3.79 nM | 0.44 nmol/mouse | 1.1 | 33 | – | – | – | – | – | – |
| CNC(=O)CNC(=O)CCC(=O)NCC(=O)Nc1cccc2c3c([nH]c12)[C@@H]1Oc2c(O)ccc4c2[C@@]12CCN(CC1CC1)[C@H](C4)[C@]2(O)C3 | 0.46 nM | > 1000 nM | > 1000 nM | 0.15 nM | – | – | – | – | – | – | – | – | – | – | – | – | – | – |
| CN(C(=O)Cc1ccc(Cl)c(Cl)c1)[C@H](CN1CCCC1)c1cccc(NC(=O)CNC(=O)CNC(=O)CCC(=O)NCC(=O)NCC(=O)Nc2cccc3c4c([nH]c23)[C@@H]2Oc3c(O)ccc5c3[C@@]23CCN(CC2CC2)[C@H](C5)[C@]3(O)C4)c1 | 0.008 nM | 2.51 nM | 0.06 nM | 0.52 nM | 3 | 1.94 nM | 2.34 nM | 1.14 nM | 0.19 nM | 0.19 nmol/mouse | 25.9 | 39.3 | 0.65 | 0.8 | – | – | – | – |
| CNC(=O)CNC(=O)CNC(=O)CCC(=O)NCC(=O)NCC(=O)Nc1cccc([C@@H](CN2CCCC2)N(C)C(=O)Cc2ccc(Cl)c(Cl)c2)c1 | > 1000 nM | 23.9 nM | 36.2 nM | > 1000 nM | 1.3 | – | – | – | – | 0.11 nmol/mouse | 1.5 | 10.8 | – | – | ~1 | ~1 | 0.14 nmol/mouse | 44.8 |
| CN(C(=O)Cc1ccc(Cl)c(Cl)c1)[C@H](CN1CCCC1)c1cccc(NC(=O)CNC(=O)CNC(=O)CCCCC(=O)NCC(=O)NCC(=O)Nc2cccc3c4c([nH]c23)[C@@H]2Oc3c(O)ccc5c3[C@@]23CCN(CC2CC2)[C@H](C5)[C@]3(O)C4)c1 | – | – | – | – | 3.4 | – | – | – | – | 0.5 nmol/mouse | 2 | 3.4 | – | – | – | – | – | – |
| CNC(=O)CNC(=O)CCC(=O)NCC(=O)Nc1cccc([C@@H](CN2CCCC2)N(C)C(=O)Cc2ccc(Cl)c(Cl)c2)c1 | 281.2 nM | 6.75 nM | 41.6 nM | > 1000 nM | 1 | – | – | – | – | 1.4 nmol/mouse | 1 | 11 | – | – | – | – | – | – |
